KCNQ1 pot = potentiators or activators of human KCNQ1 potassium channel | P51787 | CHO-K1 KCNQ1, thallium flux FluxOR fluorescence; active compounds read high | B-score at 10 µM | 310,000 tested, 0.35% active | AID 2648;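 active = fluorescence ratio B-score, a plate-corrected score, at least three library SD, with initial intensity B-score within 5 SD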
Target sequence (P51787 whole entry, looked up): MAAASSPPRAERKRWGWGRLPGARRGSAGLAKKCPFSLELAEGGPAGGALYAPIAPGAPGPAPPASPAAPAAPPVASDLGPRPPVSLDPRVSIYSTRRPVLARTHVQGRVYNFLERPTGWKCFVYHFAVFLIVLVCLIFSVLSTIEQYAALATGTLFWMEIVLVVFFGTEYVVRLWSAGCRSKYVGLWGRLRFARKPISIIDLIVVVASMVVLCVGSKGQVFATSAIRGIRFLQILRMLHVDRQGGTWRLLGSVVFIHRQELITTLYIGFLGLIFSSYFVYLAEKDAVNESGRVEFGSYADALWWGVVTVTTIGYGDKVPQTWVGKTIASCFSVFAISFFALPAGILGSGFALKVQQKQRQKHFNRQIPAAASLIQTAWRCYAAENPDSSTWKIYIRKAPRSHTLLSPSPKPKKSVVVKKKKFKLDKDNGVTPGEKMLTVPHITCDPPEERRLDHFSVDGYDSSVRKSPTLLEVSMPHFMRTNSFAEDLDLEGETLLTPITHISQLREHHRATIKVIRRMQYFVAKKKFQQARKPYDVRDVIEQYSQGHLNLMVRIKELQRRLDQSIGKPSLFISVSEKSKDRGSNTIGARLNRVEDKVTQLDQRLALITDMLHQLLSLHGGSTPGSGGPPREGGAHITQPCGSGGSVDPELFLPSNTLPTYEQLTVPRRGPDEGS
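Assay system: stable KCNQ1 CHO-K1 line; medium: assay buffer, equal DMSO in all wells; timing: 90 min dye loading and 20 min compound exposure, both at room temperature; technique: kinetic FluxOR thallium fluorescence, 10-s 1-Hz baseline, 110-s post-stimulus read; read-out basis: B score of baseline-normalized fluorescence ratio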
KCNK9 inh = human KCNK9 channel inhibition | Q9NPC2 | HEK293 KCNK9, FluxOR thallium flux fluorescence; active compounds read low | B-score at 10 µM | 310,000 tested, 1.2% active | AID 488922;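 active = ratio B-score over 3 SD below the library mean, with starting fluorescence within 5 SD of its mean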;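 also: negative B-score means less thallium flux so channel inhibition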
KCNQ1 block = human KCNQ1 channel inhibition. P51787. CHO-K1 KCNQ1, FluxOR thallium flux fluorescence; active compounds read high. B-score at 10 µM. 310,000 tested, 1.3% active;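 active = compounds whose thallium flux B-score, printed positive for inhibition, exceeds three library SD while starting fluorescence stays within three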;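 also: channel opened by potassium depolarization with thallium stimulus after 20 min compound exposure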
KCNK3 block = human KCNK3 channel inhibition, primary screen; CHO-KCNK3 thallium flux, FluxOR fluorescence; active compounds read low; 340,000 tested, 0.84% active; O14649; B-score at 10 µM;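 active = B-score under library mean minus 4 SD, starting fluorescence ratio at most library mean plus 5 SD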;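 also: more negative B-score means stronger inhibition of thallium flux through KCNK3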
hERG rescue = hERG (human) protection from proarrhythmic block | Q12809 | CHO-hERG, FluxOR thallium flux, dofetilide IC70 present | AID 1511 | 310,000 tested, 0.51% active | activation (rescue from dofetilide block), less the hit threshold, % at 10 µM;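 active = activation above the mean of controls blocked by dofetilide plus 5 SD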;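 also: thallium influx through hERG after potassium depolarization seen as dye fluorescence rise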
Kir21 inh = inhibitors of mouse Kir2.1 inward-rectifier potassium channel; HEK293-Kir2.1, FluxOR thallium flux fluorescence; active compounds read low; B-score at 10 µM; 310,000 tested, 0.85% active; AID 1672;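 active = fluorescence ratio B-score at or below minus 3 SD of library scores, with starting-brightness B-score within 2 SD, cut at about -4.2 in these data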;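 also: channel flux triggered by added potassium and thallium sulfate stimulus; B-score of peak minus minimum fluorescence over baseline after thallium stimulus; more negative B-score means stronger Kir2.1 block with less thallium influx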
The depositor's hits bear a star; i = inactive; / = no result shown. In the library only some 3.7% were active in any assay of this set; here they are far more common.

SMILES | KCNQ1 pot | KCNK9 inh | KCNQ1 block | KCNK3 block | hERG rescue | Kir21 inh
Cc1cc(C)c2nc(NC(=O)c3cc(C)on3)sc2c1 | 24* | i | i | i | -1 | 0.72
O=CC1=C(c2ccccc2)Oc2ccccc2O1 | i | i | 6* | i | -9 | -7.6*
CSc1nsc(SCC(=O)Nc2ccccc2C(=O)O)n1 | i | i | i | i | 1 | 0.72
O=C(c1cc(NC(=O)C23CC4CC(CC(C4)C2)C3)cc(NC(=O)C23CC4CC(CC(C4)C2)C3)c1)N1CCCCC1 | i | i | 10* | / | -7 | -0.38
COc1ccc(S(=O)(=O)N2CCN(C(=O)c3ccc([N+](=O)[O-])o3)CC2)cc1 | i | i | i | i | -5 | -2.1
COc1ccc(C(C(=O)NC(C)(C)C)N(C(=O)CNC(=O)c2cccs2)c2cccnc2)cc1OC (configuration not stated) | i | i | i | i | -5 | 0.01
COc1ccc(S(=O)(=O)Nc2cc(C)ccc2OC)cc1C | i | i | i | i | -2 | -7*
S=C(Nc1ccccc1)N1CCc2ccccc21 | i | i | i | i | -10 | 1
CN(C)S(=O)(=O)c1ccc(Cl)c(NC(=O)C2CCN(S(=O)(=O)c3cccs3)CC2)c1 | / | / | / | i | / | /
Cc1ccc(C2=NN(C(=O)c3ccccc3F)C(c3ccccc3F)C2)cc1 (configuration not stated) | i | i | 7* | i | -5 | 0
Cc1c(N2C(=O)/C(=C/c3cccc4ccccc34)SC2=S)c(=O)n(-c2ccccc2)n1C | i | i | i | i | -8 | 1.2
CC(C)OC(=O)/C(=C\c1ccc2c(c1)c1ccccc1n2C)NC(=O)c1ccccc1 | i | -7.9* | i | i | -8 | -1.5
CCOc1cc(CNCCO)cc(Br)c1OCc1cccs1 | i | i | i | i | -9 | -13*
C=CC(C)(C)c1c(O)c(CC=C(C)C)c(O)c2c(=O)c3ccc(O)c(O)c3oc12 | i | i | 6* | i | -9 | 1.6
COc1cc(/C=C/c2ccc3c(Br)cc(Br)c(O)c3n2)ccc1O | i | i | i | i | 4.7* | -1.4
Cc1ccc(CSCCNS(=O)(=O)c2ccc(C)cc2)cc1 | i | i | i | i | -3 | -5.5*
CCN1C(=O)[C@H]2[C@@H](c3ccc(-c4ccc(F)cc4)c(OC)c3)N[C@@](CC(C)C)(C(=O)OC)[C@H]2C1=O | i | -12* | i | / | -14 | -0.09
O=C(NCc1ccccn1)C1CCCCC1 | i | i | i | i | -11 | -0.1
CC(=O)C[C@H](O)CC(=O)[C@@H]1OC(=O)CCCCCc2ccccc21 | / | / | / | i | / | /
O=C(NC(=S)Nc1cc([N+](=O)[O-])ccc1O)c1ccc2c(c1)OCO2 | i | i | 6* | i | -12 | 1.3
CN(Cc1ccccc1O)CC1CCCN(CCc2ccc(Cl)cc2)C1 (configuration not stated) | i | i | i | i | -16 | -15*
COc1ccccc1NC(=O)c1ccc2c(c1)CCN2S(C)(=O)=O | i | i | i | i | -5 | 0.07
CC(CCc1ccccc1)NC(=S)NC(=O)c1ccco1 (configuration not stated) | 24* | i | i | i | 25* | 0.27
COc1ccccc1N1CCN(C2CCCN(C(=O)c3ccoc3C)C2)CC1 (configuration not stated) | i | i | i | i | -5 | 1.6
COc1ccccc1NC(=O)COC(=O)Cc1c[nH]c2ccccc12 | i | i | i | i | -14 | -1.6
SMILES | KCNQ1 pot | KCNK9 inh | KCNQ1 block | KCNK3 block | hERG rescue | Kir21 inh
CCOc1ccc(CN2CCN(Cc3cc4ccccc4[nH]3)CC2CCO)cc1 (configuration not stated) | i | i | i | i | -7 | -0.04
C=CCN1C(=O)/C(=C/c2ccc(OC(C)=O)c(OCC)c2[N+](=O)[O-])SC1=S | i | i | 12* | i | -39 | -0.68
C=C1C(=O)C=C2CN(C(=O)c3ccccc3)[C@@](Cc3ccc(F)cc3)(C(=O)OC)[C@@H]12 | 17* | i | i | i | -26 | -4.5*
C=C(C)CSc1nc2sc3c(c2c(=O)n1-c1ccc(OC)cc1)CCN(C)C3 | i | i | i | / | -5 | 0.68
COc1ccc(Cn2c(SCC(=O)NCc3ccco3)nc3ccsc3c2=O)cc1 | i | i | i | i | -3 | -0.02
Cc1c2n(c3ccccc13)CCN(C)C2 | i | i | i | i | -5 | -0.6
Cc1ccc(C)c(NC(=S)NNC(=O)c2cc3c(s2)CCC(C)C3)c1 (configuration not stated) | i | i | i | i | 9.3* | -1.6
Cc1ccc(NC(=O)c2cc3cc(OC(F)(F)F)ccc3[nH]2)cc1 | i | i | 6* | / | -3 | 0.15
O=[N+]([O-])c1ccccc1OCC(O)CN1CCN(CC(O)COc2ccccc2[N+](=O)[O-])CC1 (configuration not stated) | i | i | 11* | i | -4 | -0.43
O=C(CCCN1C(=O)c2ccccc2C1=O)NCCc1ccc(OC(F)F)cc1 | i | i | i | i | -6 | -2.4
CCOc1ccc(C2c3[nH]c4ccccc4c3CCN2CCCn2cccn2)cc1 (configuration not stated) | i | i | 6* | i | -11 | 0.98
CC1CCc2c(sc3[nH]c(=S)n(C)c(=O)c23)C1 (configuration not stated) | 74* | i | i | i | 52* | 0.02
CCC(=O)c1ccccc1OCCN1C(=O)NC(C)(C)C1=O | i | i | i | i | -10 | -1.4
Cc1ccc(NC(=O)c2cc(S(=O)(=O)N3CCOCC3)cn2C)cc1Cl | i | i | i | i | -9 | -0.16
CC(C)Cc1ccc(C(C)C(=O)Nc2cccnc2)cc1 (configuration not stated) | i | i | i | i | -16 | 2.9
Cc1onc(-c2ccccc2)c1C(=O)N[C@@H]1C(=O)N2C1SC(C)(C)[C@@H]2C(=O)O (some centres not stated) | / | / | / | i | / | /
CC#CC(=O)N1CCCC(C(=O)c2ccc(SC)cc2)C1 (configuration not stated) | i | i | i | i | -1 | 0.92
COc1ccc(-c2cn(-c3ccc(OC)cc3)c3[n+]2-c2ccccc2CC3)cc1 | i | i | 6* | i | -18 | -3.5
Cc1cccc(-n2ncc3c2CCCC3NC(=O)CCc2cccnc2)c1C (configuration not stated) | i | i | i | i | -5 | 0.61
CCOC(=O)CN1C(c2ccccc2O)Nc2ccc(Br)cc2C1c1ccccc1 (configuration not stated) | i | -7.4* | i | i | -7 | 0.05
CCOC(=O)N1CCN(Cc2cc(=O)oc3ccc4ccccc4c23)CC1 | i | i | i | i | -7 | -0.95

High-throughput results deposited in PubChem BioAssay by Johns Hopkins Ion Channel Center.
